Screening data from PubChem.
GalR3 antag: GalR3 antagonists in HEK293 cells, primary screen, cell-based, fluorescence readout; Galanin receptor type 3 (Homo sapiens), O60755; HEK293 GalR3-CNG cAMP membrane potential fluorescence; galR3 body fused to GalR1 C-terminus; inhibition, % at 3 µM; 360,000 compounds, 0.44% hits; AID 651719, 2012;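 active means inhibition above the screen-wide average plus 3 SD, cut at about 13% in these data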;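 further: forskolin and galanin both at EC90 stimulate the cells; cAMP rise reported by CNG channel membrane potential dye signal; 0% = forskolin plus galanin with DMSO and 100% = forskolin alone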
NR2E3 ag-1: inhibitors of NR2E3-RetCOR corepressor binding, primary screen, NR2E3 agonist project, biochemical, TR-FRET, GST-NR2E3, biotin-RetCOR; Photoreceptor-specific nuclear receptor (Homo sapiens), Q9Y5X4; 1536-well; inhibition of corepressor binding, % at 4.78 µM; 320,000 compounds, 0.12% hits;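 active means percent inhibition above the cutoff of mean plus 3 SD of all tested compounds, set per screening campaign, cut at about 20% in these data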;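 further: 0% = DMSO wells and 100% = biotin wells as full block of FRET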
Target sequence (Q9Y5X4 whole entry, looked up): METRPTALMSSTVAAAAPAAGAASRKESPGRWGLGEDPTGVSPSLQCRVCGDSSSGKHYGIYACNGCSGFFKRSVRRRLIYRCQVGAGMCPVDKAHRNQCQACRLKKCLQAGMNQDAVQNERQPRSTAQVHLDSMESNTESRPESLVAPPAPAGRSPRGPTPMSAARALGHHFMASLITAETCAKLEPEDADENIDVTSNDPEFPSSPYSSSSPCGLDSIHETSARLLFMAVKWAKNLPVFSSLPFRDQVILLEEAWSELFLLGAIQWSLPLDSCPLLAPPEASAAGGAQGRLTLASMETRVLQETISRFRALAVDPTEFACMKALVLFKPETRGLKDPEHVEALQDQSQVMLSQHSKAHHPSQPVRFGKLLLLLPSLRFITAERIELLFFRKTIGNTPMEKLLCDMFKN
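Material: NR2E3–RetCOR corepressor complex / Incubation: Compound–protein incubation for 5 h at 4 °C / Dosing: compound at 4.8 µM, single dose / Detection: time-resolved FRET / Benchmarks: high control biotin, low control 0.6% DMSO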
NR2E3 ag-2: NR2E3 agonists in two-hybrid cells, primary screen, cell-based, luminescence, CHO-S, Gal4-NCOR/VP16-NR2E3. Photoreceptor-specific nuclear receptor (Homo sapiens), Q9Y5X4. luciferase. inhibition of corepressor binding, % at 3.98 µM. 360,000 compounds, 0.35% hits;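 active means inhibition above the mean of all tested compounds plus 3 SD, cut at about 70% in these data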;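 further: 0% = DMSO with NR2E3 transfected cells and 100% = cells lacking NR2E3 construct; higher means lower luciferase signal from less NR2E3 corepressor binding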
PG9 binder: binders of HIV-1 gp120 antibody PG9, primary screen, biochemical, TR-FRET; 360,000 compounds, 0.43% hits; AID 624416, 2012; inhibition, % at 6.7 µM; TR-FRET gp120-PG9 antibody binding; in the data active means inhibition above about 8.5%
NR1D1 modulator: modulators of Rev-erb alpha DNA binding, primary screen, biochemical, FITC-DNA, fluorescence polarization, uHTS; Nuclear receptor subfamily 1 group D member 1 (Homo sapiens), P20393; Rev-erbα–FITC-DNA binding, 90 min; activity, % at 10 µM; 370,000 compounds, 0.79% hits; AID 1259318, 2017;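 active means activity above about 14%, limit read from the data; passing the limit was not always enough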;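 further: 0% = DMSO wells with 35 nM protein and 100% = DMSO wells with 750 nM protein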
PG9 binder conf: binders of anti-gp120 antibody PG9, confirmation, biochemical, TR-FRET; shares compounds with PG9 binder; TR-FRET PG9 antibody binding; inhibition, % at 6.7 µM; 1,500 compounds, 90% hits; AID 651571, 2012; in the data active means inhibition above about 9%
PGV04 Ab binding: binders of control antibody PGV04, counter-screen for PG9 antibody binder project, biochemical, TR-FRET, distinct HIV envelope site. 1,500 compounds, 95% hits. shares compounds with PG9 binder. inhibition, % at 6.7 µM. TR-FRET PGV04 antibody-gp120 binding; in the data active means inhibition above about 9.5%
Rev-erbA confirm: modulators of Rev-erb alpha DNA binding, confirmation, biochemical, FITC-DNA, fluorescence polarization, single point; shares compounds with NR1D1 modulator; 90 min; activation, % at 25 µM; 3,000 compounds, 61% hits;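 active means activation at or above a set limit, or at least 3 SD above the negative control mean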;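 further: 0% = 35 nM protein with DMSO and 100% = 750 nM protein high control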
RORg DNA counter: modulation of RORgamma DNA binding, dose response, counter-screen for Rev-erb alpha modulator project, biochemical, fluorescence polarization, FITC-DNA; purified RORgamma protein-FITC-DNA binding; 910 compounds, 8% hits; IC50, µM; shares compounds with NR1D1 modulator;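 active means Compounds whose fitted half-maximal concentration for disrupting protein-DNA binding is below 10 micromolar; the record names Rev-erb in its text, so the target is in doubt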
* marks the source's active call; other numbers are inactive results; / = no result shown. Only some compounds are listed: those with a hit (about 1.8% of all), similar ones and a draw of the others.

SMILES	GalR3 antag	NR2E3 ag-1	NR2E3 ag-2	PG9 binder	NR1D1 modulator	PG9 binder conf	PGV04 Ab binding	Rev-erbA confirm	others
CC(=O)c1cccc(NC(=O)CCc2nc3sc4c(c3c(=O)[nH]2)CCCC4)c1	-5.5	0.5	-29.3	13.5*	23.3*	10.9*	23.8*	17.8*
O=C(NC(Cc1ccccc1)C(=O)O)/C(=C\c1ccc(F)cc1)NC(=O)c1ccco1 (centres undefined)	-7.6	1.6	-2.2	-0.8	-2.5	/	/	/
COc1cc2cc(Br)cc(Br)c2nc1C	-0.8	18.9	-8.8	47.5*	36.6*	39.7*	53.7*	22.2*
Cc1ccccc1CN1CCCCC(NC(=O)c2ccc(Br)cc2)C1=O (centres undefined)	/	/	/	/	-0.8	/	/	/
COc1ccc(-c2coc3c(C(=O)NCc4ccc(F)c(F)c4)cccc23)c(C)c1	-7.8	/	30.1	0.7	-0.7	/	/	/
COc1ccc(C(CCOC(=O)Oc2ccccc2)c2cc(OC)cc(OC)c2)cc1 (centres undefined)	/	/	/	/	1.3	/	/	/
Cc1ccc2nc3c(cc(C(=O)NC4CCS(=O)(=O)C4)n3Cc3ccccc3)c(=O)n2c1 (centres undefined)	-2.8	-0.2	-9.2	22.8*	25.8*	19.5*	30.8*	0.4
Cc1sc2nc(SC(C)C)nc(N)c2c1C	-3.0	-0.2	-2.8	10.6*	48.5*	8.8*	13.4*	40.7*	RORg DNA counter=>40
CCn1c(=O)cc(OCC(=O)N2CCc3ccccc32)c2ccccc21	-1.1	/	-19.2	39.9*	45.4*	49.6*	70.7*	11.6*
COc1ccc(-n2ncc3c(NCc4ccc5c(c4)OCO5)ncnc32)cc1	-6.2	-3.3	-49.6	15.9*	25.5*	6.1	8.8	-2.8
CC(=O)c1ccc(N2CCN(S(=O)(=O)c3cc4c(cc3C)NC(=O)CO4)CC2)cc1	8.3	-8.8	-5.0	36.6*	31.3*	33.3*	47.6*	22.9*
Clc1ccc(-c2ccnc(Oc3ccc4ccccc4c3)n2)cc1	3.7	1.9	-17.7	-2.0	4.3	/	/	/
COc1cccc(NC(=O)CSc2ncnc3c2oc2ccccc23)c1	6.1	0.4	-23.0	68.7*	684.7*	75.5*	92.8*	749.3*	RORg DNA counter=>40
CCOC(=O)[C@]12CCCC3=C1N(CCC3)C(=O)[C@@H](CC(=O)NCCCCc1ccccc1)C2	/	/	/	/	0.9	/	/	/
CC(=O)Nc1nnc(SCC(=O)c2ccc3c(c2)Cc2ccccc2-3)s1	-4.8	-1.6	-15.1	10.2*	55.1*	21.5*	48.8*	18.4*
N#Cc1ccc(-c2ccc3c(c2)OCO3)nc1SCC(=O)OCc1ccccc1	-8.5	-4.4	-20.5	12.7*	24.1*	14.5*	29.2*	19.1*
COc1ccc(N2CCN(C(=S)NC(=O)c3cccs3)CC2)c([N+](=O)[O-])c1	-5.7	-1.1	1.5	0.1	2.5	/	/	/
COc1ccc2[nH]cc(S(=O)(=O)c3ccc(F)cc3)c(=O)c2c1	-1.9	2.2	-16.0	-0.5	2.2	/	/	/
COC(=O)c1c(NC(C)=O)sc(C(=O)Nc2ccccc2F)c1C	-1.5	0.0	-7.6	30.9*	26.2*	36.3*	45.4*	20.9*
